{"source": "ChEMBL document CHEMBL1649289", "about": "“Paradoxical growth of Candida dubliniensis does not preclude in vivo response to echinocandin therapy” (2009)", "assay_type_in_all_cases": "functional", "key": {"Candida dubliniensis [1]": {"tested_on": "Candida dubliniensis", "experiment": "Antifungal activity against Candida dubliniensis 9453 after 24 hrs", "details": "Candida dubliniensis, 9453, 24 h", "how_it_was_run": "(§1)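 CLSI M27-A3 broth microdilution. Yeast inoculum was adjusted with a hemocytometer. MIC was read at 24 h or 48 h as the lowest concentration giving 50% growth inhibition.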"}, "Candida dubliniensis [2]": {"tested_on": "Candida dubliniensis", "experiment": "Antifungal activity against Candida dubliniensis 9453 after 48 hrs", "details": "Candida dubliniensis, 9453, 48 h", "how_it_was_run": "as §1"}, "Candida dubliniensis [3]": {"tested_on": "Candida dubliniensis", "experiment": "Antifungal activity against Candida dubliniensis 9456 after 24 hrs", "details": "Candida dubliniensis, 9456, 24 h", "how_it_was_run": "as §1"}, "Candida dubliniensis [4]": {"tested_on": "Candida dubliniensis", "experiment": "Antifungal activity against Candida dubliniensis 9456 after 48 hrs", "details": "Candida dubliniensis, 9456, 48 h", "how_it_was_run": "as §1"}, "Candida dubliniensis [5]": {"tested_on": "Candida dubliniensis", "experiment": "Antifungal activity against Candida dubliniensis 10031 after 24 hrs", "details": "Candida dubliniensis, 10031, 24 h", "how_it_was_run": "as §1"}, "Candida dubliniensis [6]": {"tested_on": "Candida dubliniensis", "experiment": "Antifungal activity against Candida dubliniensis 10031 after 48 hrs", "details": "Candida dubliniensis, 10031, 48 h", "how_it_was_run": "as §1"}, "Candida dubliniensis [7]": {"tested_on": "Candida dubliniensis", "experiment": "Antifungal activity against Candida dubliniensis 10032 after 24 hrs", "details": "Candida dubliniensis, 10032, 24 h", "how_it_was_run": "as §1"}, "Candida dubliniensis [8]": {"tested_on": "Candida dubliniensis", "experiment": "Antifungal activity against Candida dubliniensis 10032 after 48 hrs", "details": "Candida dubliniensis, 10032, 48 h", "how_it_was_run": "as §1"}, "Candida dubliniensis [9]": {"tested_on": "Candida dubliniensis", "experiment": "Antifungal activity against Candida dubliniensis 10033 after 24 hrs", "details": "Candida dubliniensis, 10033, 24 h", "how_it_was_run": "as §1"}, "Candida dubliniensis [10]": {"tested_on": "Candida dubliniensis", "experiment": "Antifungal activity against Candida dubliniensis 10033 after 48 hrs", "details": "Candida dubliniensis, 10033, 48 h", "how_it_was_run": "as §1"}, "Candida dubliniensis [11]": {"tested_on": "Candida dubliniensis", "experiment": "Antifungal activity against Candida dubliniensis 10034 after 24 hrs", "details": "Candida dubliniensis, 10034, 24 h", "how_it_was_run": "as §1"}, "Candida dubliniensis [12]": {"tested_on": "Candida dubliniensis", "experiment": "Antifungal activity against Candida dubliniensis 10034 after 48 hrs", "details": "Candida dubliniensis, 10034, 48 h", "how_it_was_run": "as §1"}, "Candida dubliniensis [13]": {"tested_on": "Candida dubliniensis", "experiment": "Antifungal activity against Candida dubliniensis 10035 after 24 hrs", "details": "Candida dubliniensis, 10035, 24 h", "how_it_was_run": "as §1"}, "Candida dubliniensis [14]": {"tested_on": "Candida dubliniensis", "experiment": "Antifungal activity against Candida dubliniensis 10035 after 48 hrs", "details": "Candida dubliniensis, 10035, 48 h", "how_it_was_run": "as §1"}, "Candida dubliniensis [15]": {"tested_on": "Candida dubliniensis", "experiment": "Antifungal activity against Candida dubliniensis 9453 by hemocytometry", "how_it_was_run": "(§2)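 Minimal fungicidal concentration from the broth dilution test, defined as the lowest drug level giving ≥99.9% reduction in CFU/ml. Inocula were adjusted by hemocytometer.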"}, "Candida dubliniensis [16]": {"tested_on": "Candida dubliniensis", "experiment": "Antifungal activity against Candida dubliniensis 9456 by hemocytometry", "how_it_was_run": "as §2"}, "Candida dubliniensis [17]": {"tested_on": "Candida dubliniensis", "experiment": "Antifungal activity against Candida dubliniensis 10031 by hemocytometry", "how_it_was_run": "as §2"}, "Candida dubliniensis [18]": {"tested_on": "Candida dubliniensis", "experiment": "Antifungal activity against Candida dubliniensis 10032 by hemocytometry", "how_it_was_run": "as §2"}, "Candida dubliniensis [19]": {"tested_on": "Candida dubliniensis", "experiment": "Antifungal activity against Candida dubliniensis 10033 by hemocytometry", "how_it_was_run": "as §2"}, "Candida dubliniensis [20]": {"tested_on": "Candida dubliniensis", "experiment": "Antifungal activity against Candida dubliniensis 10034 by hemocytometry", "how_it_was_run": "as §2"}, "Candida dubliniensis [21]": {"tested_on": "Candida dubliniensis", "experiment": "Antifungal activity against Candida dubliniensis FMR 10032 infected in immunosuppressed OF1 mouse assessed as fungal count in kidney at 1 mg/kg/day, iv […]", "how_it_was_run": "(§3)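 Male OF1 mice, 10 per group, were immunosuppressed on infection day with cyclophosphamide 200 mg/kg i.p. plus 5-fluorouracil 150 mg/kg i.v., then challenged i.v. with 1.5 × 10^5 CFU. Drug was given at 1 mg/kg i.v. once daily for 5 days, starting 24 h after challenge. One day after treatment ended, kidney and spleen homogenates were plated in 10-fold dilutions on Sabouraud agar (35°C, 3 days) and mean log10 CFU was reported.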"}, "Candida dubliniensis [22]": {"tested_on": "Candida dubliniensis", "experiment": "Antifungal activity against Candida dubliniensis FMR 10034 infected in OF1 mouse assessed as fungal count in spleen at 1 mg/kg/day, iv […]", "how_it_was_run": "(§4)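 Immunocompetent male OF1 mice, 10 per group, were challenged i.v. with 1.5 × 10^7 CFU. Drug was given i.v. once daily at 1 or 10 mg/kg for 3 days, starting 24 h post-challenge; controls were untreated. Mice were killed 1 day after the last dose. Kidneys and spleen were homogenized in saline, serial 10-fold dilutions were plated on Sabouraud agar at 35°C for 3 days, and mean log10 CFU was reported.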"}, "Candida dubliniensis [23]": {"tested_on": "Candida dubliniensis", "experiment": "Antifungal activity against Candida dubliniensis 10034 assessed as compound concentration at which paradoxical growth of observed after 48 hrs", "how_it_was_run": "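In the same broth dilution (CLSI M27-A3) tests, read at 24 or 48 h, this is the range of drug concentrations over which paradoxical growth appeared. It was not set when growth occurred across the whole tested range (trailing).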"}, "Candida dubliniensis [24]": {"tested_on": "Candida dubliniensis", "experiment": "Antifungal activity against Candida dubliniensis FMR 10032 infected in OF1 mouse assessed as fungal count in kidney at 10 mg/kg/day, iv […]", "how_it_was_run": "as §4"}, "Candida dubliniensis [25]": {"tested_on": "Candida dubliniensis", "experiment": "Antifungal activity against Candida dubliniensis FMR 10032 infected in OF1 mouse assessed as fungal count in kidney at 1 mg/kg/day, iv […]", "how_it_was_run": "as §4"}, "Candida dubliniensis [26]": {"tested_on": "Candida dubliniensis", "experiment": "Antifungal activity against Candida dubliniensis FMR 10032 infected in OF1 mouse assessed as fungal count in spleen at 10 mg/kg/day, iv […]", "how_it_was_run": "as §4"}, "Candida dubliniensis [27]": {"tested_on": "Candida dubliniensis", "experiment": "Antifungal activity against Candida dubliniensis FMR 10032 infected in OF1 mouse assessed as fungal count in spleen at 1 mg/kg/day, iv […]", "how_it_was_run": "as §4"}, "Candida dubliniensis [28]": {"tested_on": "Candida dubliniensis", "experiment": "Antifungal activity against Candida dubliniensis FMR 10034 infected in OF1 mouse assessed as fungal count in kidney at 10 mg/kg/day, iv […]", "how_it_was_run": "as §4"}, "Candida dubliniensis [29]": {"tested_on": "Candida dubliniensis", "experiment": "Antifungal activity against Candida dubliniensis FMR 10034 infected in OF1 mouse assessed as fungal count in kidney at 1 mg/kg/day, iv […]", "how_it_was_run": "as §4"}, "Candida dubliniensis [30]": {"tested_on": "Candida dubliniensis", "experiment": "Antifungal activity against Candida dubliniensis FMR 10034 infected in OF1 mouse assessed as fungal count in spleen at 10 mg/kg/day, iv […]", "how_it_was_run": "as §4"}, "Candida dubliniensis [31]": {"tested_on": "Candida dubliniensis", "experiment": "Antifungal activity against Candida dubliniensis FMR 10032 infected in immunosuppressed OF1 mouse assessed as fungal count in spleen at 1 mg/kg/day, iv […]", "how_it_was_run": "as §3"}, "Candida dubliniensis [32]": {"tested_on": "Candida dubliniensis", "experiment": "Antifungal activity against Candida dubliniensis FMR 10034 infected in immunosuppressed OF1 mouse assessed as fungal count in kidney at 1 mg/kg/day, iv […]", "how_it_was_run": "as §3"}, "Candida dubliniensis [33]": {"tested_on": "Candida dubliniensis", "experiment": "Antifungal activity against Candida dubliniensis FMR 10034 infected in immunosuppressed OF1 mouse assessed as fungal count in spleen at 1 mg/kg/day, iv […]", "how_it_was_run": "as §3"}}, "note": "Starred links: 1 amine or outer side, 2 acyl side, 3 side chain; linkers in the order of their positions; H or OH if unused. Positions of bridges follow the written chain, without caps; N, C: chain ends. Non-standard residues stand in square brackets, D forms with d. Residues, ends and D or L forms follow the SMILES beside them. *: point of attachment. hTyr(3S-OH,4S-OH,3'-OSO3H) = N[C@H](C(=O)O)[C@H](O)[C@@H](O)c1ccc(O)c(OS(=O)(=O)O)c1; Orn(4R-OH,5R-OH) = O=C([C@H](C[C@@H](O)[C@@H](O)N[*:3])N[*:1])[*:2]; Pro(3S-OH,4S-Me) = C[C@H]1CN[C@H](C(=O)O)[C@H]1O; X1 = CCCCCOc1ccc(-c2cc(-c3ccc(C(=O)*)cc3)no2)cc1; Gln(3R-OH) = NC(=O)C[C@@H](O)[C@H](N)C(=O)O; Hyp = O=C(O)[C@@H]1C[C@@H](O)CN1", "data": [{"smiles": "CCCCCOc1ccc(-c2cc(-c3ccc(C(=O)N[C@H]4C[C@@H](O)[C@@H](O)NC(=O)[C@@H]5[C@@H](O)[C@@H](C)CN5C(=O)[C@H]([C@H](O)CC(N)=O)NC(=O)[C@H]([C@H](O)[C@@H](O)c5ccc(O)c(OS(=O)(=O)O)c5)NC(=O)[C@@H]5C[C@@H](O)CN5C(=O)[C@H]([C@@H](C)O)NC4=O)cc3)no2)cc1", "note": "[MICAFUNGIN] (X1-[Orn(4R-OH,5R-OH)]T[Hyp][hTyr(3S-OH,4S-OH,3'-OSO3H)][Gln(3R-OH)][Pro(3S-OH,4S-Me)]; lactam 1-C)", "values": [{"measurement": "MIC50", "setting": "Candida dubliniensis [1]", "value": 0.125, "unit": "µg/mL"}, {"measurement": "MIC50", "setting": "Candida dubliniensis [2]", "value": 0.125, "unit": "µg/mL"}, {"measurement": "MIC50", "setting": "Candida dubliniensis [3]", "value": 0.06, "unit": "µg/mL"}, {"measurement": "MIC50", "setting": "Candida dubliniensis [4]", "value": 0.125, "unit": "µg/mL"}, {"measurement": "MIC50", "setting": "Candida dubliniensis [5]", "value": 0.125, "unit": "µg/mL"}, {"measurement": "MIC50", "setting": "Candida dubliniensis [6]", "value": 0.125, "unit": "µg/mL"}, {"measurement": "MIC50", "setting": "Candida dubliniensis [7]", "value": "< 0.03", "unit": "µg/mL"}, {"measurement": "MIC50", "setting": "Candida dubliniensis [8]", "value": 0.125, "unit": "µg/mL"}, {"measurement": "MIC50", "setting": "Candida dubliniensis [9]", "value": 0.125, "unit": "µg/mL"}, {"measurement": "MIC50", "setting": "Candida dubliniensis [10]", "value": 0.25, "unit": "µg/mL"}, {"measurement": "MIC50", "setting": "Candida dubliniensis [11]", "value": 0.06, "unit": "µg/mL"}, {"measurement": "MIC50", "setting": "Candida dubliniensis [12]", "value": 0.125, "unit": "µg/mL"}, {"measurement": "MIC50", "setting": "Candida dubliniensis [13]", "value": 0.03, "unit": "µg/mL"}, {"measurement": "MIC50", "setting": "Candida dubliniensis [14]", "value": 0.03, "unit": "µg/mL"}, {"measurement": "MFC", "setting": "Candida dubliniensis [15]", "value": "> 16", "unit": "µg/mL"}, {"measurement": "MFC", "setting": "Candida dubliniensis [16]", "value": "> 16", "unit": "µg/mL"}, {"measurement": "MFC", "setting": "Candida dubliniensis [17]", "value": "> 16", "unit": "µg/mL"}, {"measurement": "MFC", "setting": "Candida dubliniensis [18]", "value": 4, "unit": "µg/mL"}, {"measurement": "MFC", "setting": "Candida dubliniensis [19]", "value": 2, "unit": "µg/mL"}, {"measurement": "MFC", "setting": "Candida dubliniensis [20]", "value": "> 16", "unit": "µg/mL"}, {"measurement": "log10cfu", "setting": "Candida dubliniensis [21]", "value": 5.47}, {"measurement": "log10cfu", "setting": "Candida dubliniensis [22]", "value": 4.79}, {"measurement": "Activity", "setting": "Candida dubliniensis [23]", "value": 2, "unit": "µg/mL"}, {"measurement": "log10cfu", "setting": "Candida dubliniensis [24]", "value": 3.23}, {"measurement": "log10cfu", "setting": "Candida dubliniensis [25]", "value": 4.25}, {"measurement": "log10cfu", "setting": "Candida dubliniensis [26]", "value": 3.58}, {"measurement": "log10cfu", "setting": "Candida dubliniensis [27]", "value": 3.97}, {"measurement": "log10cfu", "setting": "Candida dubliniensis [28]", "value": 4.69}, {"measurement": "log10cfu", "setting": "Candida dubliniensis [29]", "value": 6.33}, {"measurement": "log10cfu", "setting": "Candida dubliniensis [30]", "value": 4.18}, {"measurement": "log10cfu", "setting": "Candida dubliniensis [31]", "value": 2.62}, {"measurement": "log10cfu", "setting": "Candida dubliniensis [32]", "value": 6.47}, {"measurement": "log10cfu", "setting": "Candida dubliniensis [33]", "value": 3.26}]}]}
